Reference: ChEMBL document CHEMBL3734694, “Design, synthesis, and anticancer evaluation of long-chain alkoxylated mono-carbonyl analogues of curcumin” (Eur J Med Chem, 2015)

How the values were obtained:
[1] = Cytotoxicity against human SW620 cells assessed as inhibition of cell proliferation at 10 uM incubated for 72 hrs by MTS assay; assay type: functional; details: SW-620, 72 h
How it was run: (§1)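 Single-concentration MTS screen at 10 μM. Cells in RPMI-1640 with 10% FBS, seeded at 4000 cells/well in triplicate, attached overnight, then exposed for 72 h at 37°C, 5% CO2. MTS for 4 h; absorbance 490 nm. Reported as % inhibition.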

[2] = Cytotoxicity against human SGC7901 cells assessed as inhibition of cell proliferation at 10 uM incubated for 72 hrs by MTS assay; assay type: functional; details: SGC-7901, 72 h; how it was run: as §1
[3] = Cytotoxicity against human MGC803 cells assessed as inhibition of cell proliferation at 10 uM incubated for 72 hrs by MTS assay; assay type: functional; details: MGC-803, 72 h; how it was run: as §1
[4] = system: CT26; experiment: Cytotoxicity against mouse CT26 cells at 10 uM assessed as inhibition of cell proliferation incubated for 72 hrs by MTS assay; assay type: functional; details: CT26, 72 h; how it was run: as §1
[5] = Cytotoxicity against human SW620 cells assessed as inhibition of cell proliferation incubated for 72 hrs by MTS assay; assay type: functional, cell-based; details: SW-620, 72 h
How it was run: (§2)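 Cells in RPMI-1640 with 10% heat-inactivated FBS at 37°C, 5% CO2. Seeded at 4000 cells/well in triplicate and attached overnight. Exposed to various concentrations for 72 h. MTS added for a further 4 h; absorbance at 490 nm. IC50 = concentration for 50% growth inhibition, as mean ± SEM of three independent tests.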

[6] = Cytotoxicity against human SGC7901 cells assessed as inhibition of cell proliferation incubated for 72 hrs by MTS assay; assay type: functional, cell-based; details: SGC-7901, 72 h; how it was run: as §2
[7] = Cytotoxicity against human MGC803 cells assessed as inhibition of cell proliferation incubated for 72 hrs by MTS assay; assay type: functional, cell-based; details: MGC-803, 72 h; how it was run: as §2
[8] = system: CT26; experiment: Cytotoxicity against mouse CT26 cells assessed as inhibition of cell proliferation incubated for 72 hrs by MTS assay; assay type: functional, cell-based; details: CT26, 72 h; how it was run: as §2
[9] = Cytotoxicity against human GES-1 cells assessed as inhibition of cell proliferation incubated for 72 hrs by MTS assay; assay type: functional, cell-based; details: GES1, 72 h; how it was run: as §2

Compound | inhibition at 10 µM [1] | inhibition at 10 µM [2] | inhibition at 10 µM [3] | inhibition at 10 µM [4] | IC50 [5] | IC50 [6] | IC50 [7] | IC50 [8] | IC50 [9]
COc1ccc(/C=C/C(=O)/C=C/c2ccc(OCCCN3CCOCC3)c(OC)c2)c(F)c1 | 79.3% | 51.6% | 3.64% | 67.6% |  |  |  |  | 
CCCN(CCC)CCCOc1ccc(/C=C2\CCC/C(=C\c3ccc(OCCCN(CCC)CCC)c(OC)c3)C2=O)cc1OC | 10.3% | 2.83% | -18.4% | 8.04% |  |  |  |  | 
COc1cc(OC)c(/C=C/C(=O)/C=C/c2ccc(OCCCN3CCOCC3)c(OC)c2)c(OC)c1 | 33.9% | 9.22% | 5.96% | 65.8% |  |  |  |  | 
COc1ccccc1/C=C/C(=O)/C=C/c1ccc(OCCCBr)c(OC)c1 | 81.5% | 74.8% | 80.1% | 77.2% | 3.53 µM | 2.84 µM | 6.69 µM | 6.39 µM | 4.11 µM
COc1cc(/C=C/C(=O)/C=C/c2ccc(OCCCN3CCOCC3)c(OC)c2)ccc1OCCCN1CCOCC1 | 84% | 67.5% | 44.5% | 89.7% |  |  |  |  | 
COc1cc(/C=C/C(=O)/C=C/c2ccccc2Cl)ccc1OCCCN1CCOCC1 | 81.6% | 75.3% | 38.5% | 87.2% |  |  |  |  | 
COc1cc(/C=C2\CCC/C(=C\c3ccc(OCCCN4CCCCC4)c(OC)c3)C2=O)ccc1OCCCN1CCCCC1 | 86.9% | 82.8% | 76.9% | 93.2% | 2.49 µM | 2.32 µM | 2.92 µM | 2.42 µM | 6.35 µM
O=C1/C(=C/c2ccc(OCCBr)cc2)CCC/C1=C\c1ccc(OCCBr)cc1 | 0.12% | 10.8% | 0.05% | 58.3% |  |  |  |  | 
COc1cc(/C=C/C(=O)/C=C/c2c(C)cc(C)cc2C)ccc1OCCCN1CCOCC1 | 83.6% | 78.1% | 80.7% | 89.6% | 3.38 µM | 7.67 µM | 8.46 µM | 7.01 µM | 8.06 µM
COc1cc(/C=C/C(=O)/C=C/c2ccccc2C(F)(F)F)ccc1OCCCN1CCOCC1 | -3.21% | 3.22% | -2.85% | -24% |  |  |  |  | 
COc1cc(/C=C2\CC/C(=C\c3ccc(OCCBr)c(OC)c3)C2=O)ccc1OCCBr | 38.5% | 20.4% | 8.38% | 58.6% |  |  |  |  | 
COc1cc(/C=C2\CCC/C(=C\c3ccc(OCCCN4CCN(C)CC4)c(OC)c3)C2=O)ccc1OCCCN1CCN(C)CC1 | 86.7% | 84.8% | 77.5% | 109% | 1.04 µM | 1.88 µM | 1.94 µM | 2.01 µM | 3.27 µM
COc1cc(/C=C2\CCC/C(=C\c3cccc(OC)c3OC)C2=O)ccc1OCCCN1CCOCC1 | 22.5% | -6.53% | -9.26% | 57.2% |  |  |  |  | 
O=C1/C(=C/c2ccc(OCCBr)cc2)CC/C1=C\c1ccc(OCCBr)cc1 | 78.5% | 76% | 52% | 88.1% |  |  |  |  | 
COc1ccc(/C=C2\CCC/C(=C\c3ccc(OCCCN4CCOCC4)c(OC)c3)C2=O)cc1OC | 83.6% | 86.4% | 89.8% | 86.5% | 3.81 µM | 2.87 µM | 8.61 µM | 2.99 µM | 8.17 µM
COc1ccccc1/C=C/C(=O)/C=C/c1ccc(OCCBr)c(OC)c1 | 83.7% | 78.7% | 76.2% | 70.5% | 4.43 µM | 4.52 µM | 5.52 µM | 4.51 µM | 4.04 µM
COc1cc(/C=C2\CC/C(=C\c3ccc(OCCCN4CCCCC4)c(OC)c3)C2=O)ccc1OCCCBr | 84.5% | 89% | 91.4% | 90.2% | 4.47 µM | 5.08 µM | 7.31 µM | 3.86 µM | 7.03 µM

Compound | inhibition at 10 µM [1] | inhibition at 10 µM [2] | inhibition at 10 µM [3] | inhibition at 10 µM [4] | IC50 [5] | IC50 [6] | IC50 [7] | IC50 [8] | IC50 [9]
COc1cc(/C=C2\CC/C(=C\c3ccc(OCCCn4ccnc4)c(OC)c3)C2=O)ccc1OCCCBr | 65.7% | 14% | 7.1% | 87.1% |  |  |  |  | 
COc1cc(/C=C2\CCC/C(=C\c3ccc(OCCCn4ccnc4)c(OC)c3)C2=O)ccc1OCCCn1ccnc1 | 82.4% | 85% | 88.5% | 90.9% | 2.79 µM | 3.38 µM | 2.21 µM | 3.59 µM | 2.87 µM
COc1cc(/C=C2\CC/C(=C\c3ccc(OCCCN4CCOCC4)c(OC)c3)C2=O)ccc1OCCCN1CCOCC1 | 86% | 86.1% | 83.9% | 92.5% | 1.49 µM | 1 µM | 2.28 µM | 0.39 µM | > 30 µM
COc1cc(/C=C2\CCC/C(=C\c3ccc(OCCCN4CCOCC4)c(OC)c3)C2=O)ccc1OCCCBr | 72.7% | 61.9% | 51.2% | 65.2% | 5.64 µM | 11 µM | 10.2 µM | 10.5 µM | 10 µM
COc1cc(/C=C2\CCC/C(=C\c3ccc(OCCCBr)c(OC)c3)C2=O)ccc1OCCCBr | 61.2% | 18.9% | -8.68% | 49.8% |  |  |  |  | 
COc1ccc(/C=C/C(=O)/C=C/c2ccc(OCCCN3CCOCC3)c(OC)c2)cc1OC | 84.8% | 66.1% | 53.8% | 79.7% | 2.8 µM | 5.99 µM | 7.14 µM | 3.13 µM | 7.81 µM
COc1cc(/C=C/C(=O)/C=C/c2ccc(C(C)(C)C)cc2)ccc1OCCCN1CCOCC1 | 84.8% | 76.2% | 84.2% | 90.7% | 1.62 µM | 2.77 µM | 2.45 µM | 3.26 µM | 3.03 µM
COc1cc(/C=C2\CCC/C(=C\c3ccc(OCCCN4CCOCC4)c(OC)c3)C2=O)ccc1OCCCN1CCOCC1 | 85.7% | 81.8% | 78.1% | 93.3% | 1.98 µM | 4.96 µM | 2.06 µM | 2.69 µM | 3.02 µM
COc1cc(/C=C2\CC/C(=C\c3ccccc3C(F)(F)F)C2=O)ccc1OCCCN1CCOCC1 | 34.9% | 29.7% | 4.98% | 4.71% |  |  |  |  | 
COc1ccccc1/C=C1\CCC/C(=C\c2ccc(OCCCN3CCOCC3)c(OC)c2)C1=O | 22.9% | -0.33% | 2.3% | 31.6% |  |  |  |  | 
COc1cc(/C=C2\CC/C(=C\c3ccc(OCCCBr)c(OC)c3)C2=O)ccc1OCCCBr | 27.4% | 6.48% | 5.56% | 71% |  |  |  |  | 
COc1cc(/C=C2\CCC/C(=C\c3ccc(OCCCN4CCCCC4)c(OC)c3)C2=O)ccc1OCCCBr | 50% | 24.4% | 26.9% | 61.2% |  |  |  |  | 
COc1cc(/C=C2\CCC/C(=C\c3ccc(OCCCN4CCN(C)CC4)c(OC)c3)C2=O)ccc1OCCCBr | 48.1% | 15.7% | -7.15% | 37.3% |  |  |  |  | 
COc1cc(/C=C2\CCC/C(=C\c3ccc(OCCBr)c(OC)c3)C2=O)ccc1OCCBr | 66.3% | 69.2% | 58.4% | 77.3% | 6.26 µM | 6.26 µM | 7.72 µM | 9.85 µM | 3.56 µM
CCN(CC)CCCOc1ccc(/C=C2\CCC/C(=C\c3ccc(OCCCBr)c(OC)c3)C2=O)cc1OC | 85.3% | 86.4% | 87% | 92.3% | 4.65 µM | 11.9 µM | 15.5 µM | 12.8 µM | 14.1 µM
COc1cc(/C=C/C(=O)CC(=O)/C=C/c2ccc(O)c(OC)c2)ccc1O [CURCUMIN] |  |  |  |  | 12.5 µM | 24.4 µM | 31.4 µM | 7.7 µM | 27.9 µM
